These results are taken from ChEMBL document CHEMBL1141365, “A novel series of highly selective inhibitors of MMP-3” (Bioorg Med Chem Lett, 2007).

≈ marks a conversion by molar mass, not a printed value.

A word on the IC50: it is the concentration that gives 50% inhibition. For orientation: solubility means how much of the substance goes into solution per volume. Lower therefore signals a poorly soluble substance.

The nature of data set [1]: Selectivity for MMP3 over MMP2.
The target in data set [2] is 72 kDa type IV collagenase (Homo sapiens, UniProt P08253). The data set is described as follows: Inhibition of MMP2. Put shortly:
(§1)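 Catalytic-domain enzyme; 1 µM stock activated with APMA (1 mM, 1 h at 37 °C for MMP-2; 2 mM, 3 h at 37 °C for MMP-3), then diluted to 10 nM in Tris–HCl buffer. Assay used 0.1 nM enzyme and 5 µM fluorogenic substrate Mca-Arg-Pro-Lys-Tyr-Ala-Nva-Trp-Met-Lys(Dnp)-NH2. Inhibitor (≤1% DMSO) preincubated with enzyme 15 min at 37 °C. After substrate, 1 h at 37 °C; fluorescence read at ex 328/em 393 nm. IC50 taken from concentration–response curves as the geometric mean of ≥3 experiments.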

The target of data set [3] is Stromelysin-1 (Homo sapiens, UniProt P08254). The data set is described as follows: Inhibition of MMP3. Put shortly: as §1
Data set [4] is described as follows: Aqueous solubility of the compound. Type of data set: physicochemical. In short, it runs like this:
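Solubility in aqueous media determined across pH 1, 5, 7, 9 and 11.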

The target in data set [5] is T1, Interstitial collagenase (Homo sapiens, UniProt P03956).
T1 sequence (P03956 whole entry): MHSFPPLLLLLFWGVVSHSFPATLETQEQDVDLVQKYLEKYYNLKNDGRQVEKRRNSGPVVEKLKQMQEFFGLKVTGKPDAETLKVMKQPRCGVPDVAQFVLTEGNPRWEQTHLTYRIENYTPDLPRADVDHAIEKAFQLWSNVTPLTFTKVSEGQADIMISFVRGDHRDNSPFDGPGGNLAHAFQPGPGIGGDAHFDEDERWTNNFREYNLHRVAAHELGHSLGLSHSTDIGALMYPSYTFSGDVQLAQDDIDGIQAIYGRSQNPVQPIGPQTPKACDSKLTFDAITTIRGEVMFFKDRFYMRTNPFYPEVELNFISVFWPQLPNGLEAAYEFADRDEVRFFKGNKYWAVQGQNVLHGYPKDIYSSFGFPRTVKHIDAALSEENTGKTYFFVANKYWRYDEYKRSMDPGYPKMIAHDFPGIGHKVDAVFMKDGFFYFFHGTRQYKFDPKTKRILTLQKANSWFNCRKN
The data set is described as follows: Inhibition of MMP1.

Data set [6] concerns the target Matrix metalloproteinase-14 (Homo sapiens, UniProt P50281). The data set is described as follows: Inhibition of MMP14.
For data set [7], the target named is Matrix metalloproteinase-9 (Homo sapiens, UniProt P14780). The data set is described as follows: Inhibition of MMP9.
Data set [8] has as its target Collagenase 3 (Homo sapiens, UniProt P45452). The data set is described as follows: Inhibition of MMP13.

72 kDa type IV collagenase, sequence (P08253 whole entry): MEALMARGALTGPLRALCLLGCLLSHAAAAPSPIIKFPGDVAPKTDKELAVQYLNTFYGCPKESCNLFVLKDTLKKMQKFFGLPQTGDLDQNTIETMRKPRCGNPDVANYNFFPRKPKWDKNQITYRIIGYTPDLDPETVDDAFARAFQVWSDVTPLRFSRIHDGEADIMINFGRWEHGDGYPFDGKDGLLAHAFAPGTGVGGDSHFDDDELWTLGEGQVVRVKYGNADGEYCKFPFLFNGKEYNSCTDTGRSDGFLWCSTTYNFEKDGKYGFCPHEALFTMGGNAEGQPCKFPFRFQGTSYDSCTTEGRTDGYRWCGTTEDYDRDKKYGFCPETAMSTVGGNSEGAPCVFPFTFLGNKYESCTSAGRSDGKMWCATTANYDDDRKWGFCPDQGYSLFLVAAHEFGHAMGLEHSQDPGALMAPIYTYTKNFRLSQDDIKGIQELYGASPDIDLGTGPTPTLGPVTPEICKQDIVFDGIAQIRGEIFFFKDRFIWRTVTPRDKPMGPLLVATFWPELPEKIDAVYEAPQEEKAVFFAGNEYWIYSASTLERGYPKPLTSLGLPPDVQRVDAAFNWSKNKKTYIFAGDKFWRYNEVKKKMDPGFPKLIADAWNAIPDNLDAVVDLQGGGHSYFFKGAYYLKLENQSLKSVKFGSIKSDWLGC
Matrix metalloproteinase-9, sequence (P14780 whole entry): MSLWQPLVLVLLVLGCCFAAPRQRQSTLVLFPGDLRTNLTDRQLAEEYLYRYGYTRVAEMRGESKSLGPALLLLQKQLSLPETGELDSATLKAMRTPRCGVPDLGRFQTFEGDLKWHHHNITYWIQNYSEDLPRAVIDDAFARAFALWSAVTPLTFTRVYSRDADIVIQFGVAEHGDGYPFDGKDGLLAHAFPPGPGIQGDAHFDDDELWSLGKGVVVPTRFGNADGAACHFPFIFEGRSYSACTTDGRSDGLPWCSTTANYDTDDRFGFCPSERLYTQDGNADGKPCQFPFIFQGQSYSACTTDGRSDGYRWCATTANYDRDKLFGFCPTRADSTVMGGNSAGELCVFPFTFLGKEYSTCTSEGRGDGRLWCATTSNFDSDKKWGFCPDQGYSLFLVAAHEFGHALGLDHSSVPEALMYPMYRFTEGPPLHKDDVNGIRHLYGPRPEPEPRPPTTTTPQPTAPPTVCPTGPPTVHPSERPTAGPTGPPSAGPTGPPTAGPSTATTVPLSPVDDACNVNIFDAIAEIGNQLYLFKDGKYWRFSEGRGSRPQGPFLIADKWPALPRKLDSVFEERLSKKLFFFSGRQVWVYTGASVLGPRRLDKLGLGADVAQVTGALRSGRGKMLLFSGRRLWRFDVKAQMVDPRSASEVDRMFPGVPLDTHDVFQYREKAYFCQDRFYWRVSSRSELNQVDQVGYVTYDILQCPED
Stromelysin-1, sequence (P08254 whole entry): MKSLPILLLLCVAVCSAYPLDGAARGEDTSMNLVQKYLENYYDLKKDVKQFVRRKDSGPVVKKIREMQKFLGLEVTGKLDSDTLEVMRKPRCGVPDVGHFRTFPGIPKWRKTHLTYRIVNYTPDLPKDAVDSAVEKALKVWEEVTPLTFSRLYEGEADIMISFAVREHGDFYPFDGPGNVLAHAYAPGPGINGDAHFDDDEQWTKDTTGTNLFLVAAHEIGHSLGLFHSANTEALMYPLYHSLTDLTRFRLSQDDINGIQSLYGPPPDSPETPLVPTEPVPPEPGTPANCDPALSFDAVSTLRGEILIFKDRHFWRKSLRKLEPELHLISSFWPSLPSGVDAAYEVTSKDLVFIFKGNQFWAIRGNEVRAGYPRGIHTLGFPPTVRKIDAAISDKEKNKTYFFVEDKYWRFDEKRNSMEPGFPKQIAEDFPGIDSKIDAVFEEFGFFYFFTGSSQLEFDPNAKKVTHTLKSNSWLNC

Consider `O=C(CS(=O)(=O)N1CC=C(c2ccc(-c3ccccc3)cc2)CC1)NO`, for which the Selectivity ratio in data set [1] is less than 2. The results for the IC50 in data set [2] and in data set [3] were 9 nM and 6 nM, respectively.

As to `CN(Cc1ccc(-c2ccccc2)cc1)S(=O)(=O)CC(=O)NO`, in data set [1], the Selectivity ratio is less than 2. In addition, the IC50 in data set [3] was determined as 378 nM.

With `O=C(CS(=O)(=O)N1CC=C(c2ccc(-c3ccccc3)c(Cl)c2)CC1)NO`, the IC50 in data set [2] was 620 nM; in data set [3], 55 nM.

Turning to `CCOc1cccc(-c2ccc(C3CCN(S(=O)(=O)C(C)(C)C(=O)NO)CC3)cc2C)c1`, the IC50 in data set [2] worked out at 457 nM; in data set [3], 2 nM.

For the compound `Cc1cc(C2CCN(S(=O)(=O)C(C)(C)C(=O)NO)CC2)ccc1-c1cccc(OCCN(C)C)c1`, the half-maximal inhibitory concentration (IC50) in data set [2] came out at 534 nM; in data set [3] it was 1 nM.

Turning to `COc1cccc(-c2ccc(C3=CCN(S(=O)(=O)CC(=O)NO)CC3)cc2C)c1`, the IC50 was determined as 222 nM in data set [2] and 5 nM in data set [3].

With `Cc1cc(C2=CCN(S(=O)(=O)CC(=O)NO)CC2)ccc1-c1cccc(OC(F)(F)F)c1`, the IC50 worked out at 173 nM in data set [2] and 51 nM in data set [3].

`CN(CCc1ccc(-c2ccccc2)cc1)S(=O)(=O)CC(=O)NO`: the Selectivity ratio in data set [1] was less than 2. The IC50 in data set [3] came out at 164 nM.

In data set [4], `CCOc1cccc(-c2ccc(C3=CCN(S(=O)(=O)CC(=O)NO)CC3)cc2C)c1` had a solubility of less than 1 µg/mL. For the same compound, the IC50 in data set [2] was found to be 998 nM; in data set [3], 4 nM.

With `CNCCOc1cccc(-c2ccc(C3CCN(S(=O)(=O)C(C)(C)C(=O)NO)CC3)cc2C)c1`, the IC50 in data set [2] came to 196 nM; in data set [3], 0.3 nM.

As to `Cc1cc(C2=CCN(S(=O)(=O)CC(=O)NO)CC2)ccc1-c1ccccc1`, the midpoint of inhibition in data set [2], the IC50, lay at 320 nM.

Consider `O=C(CS(=O)(=O)N1CCC(c2ccc(Oc3ccccc3)cc2)CC1)NO`, for which, in data set [1], the Selectivity ratio is less than 2. 205 nM corresponded to half-maximal inhibition in data set [3] (IC50).

Take `O=C(CS(=O)(=O)N1CC(c2ccc(-c3ccccc3)cc2)C1)NO`: the Selectivity ratio in data set [1] is less than 2. Further, the IC50 in data set [3] was determined as 161 nM.

As for `Cc1cc(C2CCN(S(=O)(=O)C(C)(C)C(=O)NO)CC2)ccc1-c1cccc(OCCO)n1`, the IC50 in data set [5] came to 14000 nM; in data set [6], 20100 nM; in data set [2], 529 nM; in data set [7] it was 2420 nM; in data set [3], 1 nM. This compound also returned a solubility in data set [4] of 1 µg/mL (≈ 2.09 µM).

With `O=C(CS(=O)(=O)N1CCC(c2ccc(-c3ccccc3)cc2)CC1)NO`, in data set [1], the Selectivity ratio was less than 2.

As to `Cc1cccc(-c2ccc(C3=CCN(S(=O)(=O)CC(=O)NO)CC3)cc2C)c1`, the IC50 stood at 776 nM in data set [2] and 4 nM in data set [3].

`O=C(CS(=O)(=O)N1CC=C(c2ccc(-c3ccccc3)c(C(F)(F)F)c2)CC1)NO`: the IC50 came out at 3080 nM in data set [2] and 960 nM in data set [3].

As for `COCc1cccc(-c2ccc(C3=CCN(S(=O)(=O)CC(=O)NO)CC3)cc2C)c1`, the IC50 in data set [2] was determined as 196 nM; in data set [3], 3 nM.

On to `COC[C@@H](NC(=O)[C@@H](NC(=O)[C@H](CCCc1ccc(-c2ccccc2)c(C)c1)CC(=O)O)C(C)(C)C)c1ccccc1`, for which the IC50 in data set [5] is greater than 100000 nM; in data set [6] it was 66900 nM; in data set [7], 30400 nM; in data set [3], 23 nM; in data set [8], 2300 nM.

On to `CCc1cccc(-c2ccc(C3=CCN(S(=O)(=O)CC(=O)NO)CC3)cc2C)c1`, for which the values for the IC50 in data set [2] and in data set [3] were 1210 nM and 31 nM, respectively.

With `O=C(CS(=O)(=O)N1CC=C(c2ccc(-c3ccccc3)c(F)c2)CC1)NO`, the figures for the IC50 in data set [2] and in data set [3] were 17 nM and 3 nM, respectively.

Take `O=C(CS(=O)(=O)N1CC(Oc2ccc(-c3ccccc3)cc2)C1)NO`: the Selectivity ratio in data set [1] is less than 2. Also, in data set [3], it took 84 nM to reach half-maximal inhibition (IC50).

Take `Cc1cc(C2CCN(S(=O)(=O)C(C)(C)C(=O)NO)CC2)ccc1-c1cccc(OCCN)c1`: the values for the IC50 in data set [2] and in data set [3] were 188 nM and 0.4 nM, respectively.

For the compound `CN(CCCc1ccc(-c2ccccc2)cc1)S(=O)(=O)CC(=O)NO`, the Selectivity ratio in data set [1] is less than 2. The same compound returned an IC50 in data set [3] of 174 nM.

`CCc1cc(C2=CCN(S(=O)(=O)CC(=O)NO)CC2)ccc1-c1ccccc1`: the IC50 in data set [2] came out at 4380 nM; in data set [3] it was 420 nM.

As to `Cc1cc(C2CCN(S(=O)(=O)C(C)(C)C(=O)NO)CC2)ccc1-c1cccc(OCCO)c1`, the IC50 in data set [5] turned out to be 3230 nM; in data set [6] it was 1710 nM; in data set [2], 262 nM; in data set [7] it was 406 nM; in data set [3], 1 nM. This compound also registered a solubility in data set [4] of 1 µg/mL (≈ 2.1 µM).

In the case of `COCCOc1cccc(-c2ccc(C3CCN(S(=O)(=O)C(C)(C)C(=O)NO)CC3)cc2C)c1`, the results for the IC50 in data set [2] and in data set [3] were 853 nM and 3 nM, respectively.
